Assay outcomes from PubChem BioAssay.
Shown are actives, neighbours in structure and some others; about 2.6% of the full set was active somewhere.
Wnt act = Wnt/beta-catenin pathway activators, primary screen, cell-based, plate reader, single point; Wnt/beta-catenin reporter cell assay, activator; activation, % at 9.35 µM; 300,000 tested, 1.2% active; in the data active = activation above about 30%, passing the limit was not always enough; inconclusive = no clear call, values can overlap the other calls;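 also: 0% = neutral control wells and 100% = positive control wells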
esBAF inh = Bmi1 luciferase reporter increase in mESCs, primary screen, esBAF inhibitor project, mouse ES cells, Bmi1 luciferase knock-in, single point | 350,000 tested, 2% active | reporter increase, % at 12.5 µM | 24 h; 100% = twice the neutral-well signal; in the data active = activation above about 40%; inconclusive = no clear call, values can overlap the other calls;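 also: 0% = median of the plate's neutral control wells and 100% = double that signal; a rise in the Bmi1 reporter signal indicates esBAF inhibition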
Vif imaging = HIV Vif self-association inhibitors, primary screen, imaging, HEK293T, single point; HEK293T cells, Vif self-association by quenched fluorescence, 24 h; inhibition, % at 7.49 µM; 340,000 tested, 0.35% active; AID 602346, 2012; in the data active = inhibition above about 50%, passing the limit was not always enough; inconclusive = no clear call, values can overlap the other calls; inactive = below about 31%
XiGFP reactiv = activators of inactive X chromosome reactivation, primary screen, imaging, XiGFP fibroblasts, GFP high-content imaging, set 2 | XiGFP mouse fibroblasts, % GFP-positive cells imaging, 3 d; cells co-treated with 5-aza-dC sensitizer; scaled so ellipticine positive control = 100% | activation, % at 7.58 µM | 360,000 tested, 0.055% active | AID 743238, 2013;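 active = mean normalized replicate activation at least 10% and every replicate at or above 10%; inconclusive = only one of the two criteria met; inactive = mean below 10% and not all replicates reach 10%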;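 also: 0% = median of on-plate neutral control wells and 100% = ellipticine 6 µM median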
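Schedule: 3 d treatment, 15 min room-temperature fixation; system: 68-5-11 XiGFP fibroblast line; buffer or medium: DMEM plus 5-aza-dC sensitizer; control set: ellipticine 6 µM positive control; compound: one concentration, pinned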
MITF act = activators of MITF-driven TRPM1 promoter reporter, primary screen, cell-based, SK-MEL-5, luciferase, single point; AID 588334, 2011; activation, % at 12.5 µM; 300,000 tested, 0.75% active; SK-MEL-5 TRPM1-promoter luciferase, 24 h; % of positive control, neutral wells = 0;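 active = mean activation of at least 80% with every replicate also reaching 80%; inconclusive = mean reaches 80% but some replicate falls short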;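 also: 0% = neutral control wells and 100% = parthenolide positive control wells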
* marks the source's active call; other numbers are inactive results; ? = inconclusive; . = not tested or not shown.

SMILES | Wnt act | esBAF inh | Vif imaging | XiGFP reactiv | MITF act
COCC(=O)Nc1ccc2c(c1)C(=O)N(C)[C@H]1CC[C@@H](CC(=O)NCC3CC3)O[C@@H]1CO2 | . | 0.2 | . | 0.2 | .
CC1CCCCN1CCCNC(=O)c1ccc2nc(N3CCCCC3)sc2c1 (stereo not drawn) | 11.7 | 58.5* | . | 0.6 | .
O=C(O)c1ccc(CSc2nnc(-c3ccccc3)n2-c2ccccc2)cc1 | 34.9* | . | -6.3 | 0.0 | -3.7
O=C(Nc1cc(Cl)ccc1O)c1cc(-c2ccco2)on1 | 30.0 | 66.7* | -1.6 | 0.0 | 74.0
O=C(Nc1cccc(F)c1)c1ccco1 | 2.7 | 44.9* | 30.6 | 0.0 | 21.1
Cc1cc(=O)[nH]c(N/N=C/c2ccc(C)o2)n1 | 0.9 | . | 0.0 | -0.1 | -4.1
O=C(CCS(=O)(=O)c1ccccc1)NC12CC3CC(CC(C3)C1)C2 | 0.0 | 36.1 | -5.0 | . | 97.0*
O=C(COc1ccc2c(c1)CCC2)N1CCc2ccccc21 | 60.2* | 78.2* | -4.1 | . | .
CC(Sc1nnc2ccccn12)C(=O)N1CCc2ccccc2C1 (stereo not drawn) | . | . | 6.3 | . | 10.5
O=C(Nc1ccc(F)cc1)c1ccc2nc[nH]c2c1 | 4.3 | . | 0.0 | 0.2 | 26.2
Cc1ccc(C(=O)NC2CCC(C)CC2)o1 (stereo not drawn) | 20.5 | 54.6* | 5.7 | 0.0 | 38.1
CCC(=O)N1C[C@@H](C)[C@H](OC)CN(C)C(=O)c2ccc(NC(=O)Nc3ccc(Cl)cc3)cc2OC[C@H]1C | . | 1.8 | . | 0.2 | .
CCNC(=O)C[C@H]1CC[C@H]2[C@@H](COC[C@@H](O)CN2C(=O)Nc2ccc3c(c2)OCO3)O1 | . | 53.3* | . | 0.0 | .
COc1ccc(C2=Nn3c(nnc3-c3ccccc3OC)SC2)cc1OC | . | -7.4 | 55.0* | . | .
COc1cc(/C=N/NC(=S)NC2CC3CCC2C3)ccc1O (stereo not drawn) | 17.1 | 26.7 | -1.5 | -0.1 | 22.7
CC(C)C(c1nnnn1Cc1ccc2c(c1)OCO2)N1CCN(c2ccccc2)CC1 (stereo not drawn) | . | -5.9 | -11.8 | . | .
O=C(C[C@@H]1C[C@H]2c3cc(NC(=O)NC4CCCC4)ccc3O[C@H]2[C@@H](CO)O1)NCc1ccc2c(c1)OCO2 | . | -1.0 | . | 0.2 | .
Nc1nc2c(-c3ccc(Br)cc3)nnn2c2ccccc12 | 43.2* | 15.8 | 0.2 | 0.0 | 40.3
O=C(NCCc1ccccn1)c1ccc2nc(Cc3ccccc3F)oc2c1 | 16.1 | 72.0* | 2.5 | 0.1 | 53.9
C[C@@H]1CCCCO[C@H](CN(C)C(=O)NC2CCCCC2)[C@@H](C)CN([C@H](C)CO)C(=O)c2cc(NC(=O)NC3CCCCC3)ccc2O1 | . | -4.3 | . | 0.2 | .
COc1ccc(OCc2ccc(C(=O)O)cc2)cc1 | . | 50.7* | . | . | 34.1
COc1ccc(NC(=O)/C(=C\c2ccc3c(c2)OCO3)NC(C)=O)cc1 | 46.7* | . | 2.4 | 0.0 | -0.7
COC(=O)c1sc(NC(=O)Cc2cccs2)nc1C | . | 41.7* | 11.9 | . | 37.9
O=C(N[C@@H](Cc1ccccc1)C(=O)NC1CCCCC1)c1ccco1 | -5.0 | -0.2 | 2.8 | . | .
COCCN1CCN(C(=O)c2cc(COc3ccc(Cl)cc3OC)on2)CC1 | 35.7* | ? | -6.4 | 0.4 | 79.2
SMILES | Wnt act | esBAF inh | Vif imaging | XiGFP reactiv | MITF act
O=C(C[C@H]1C=C[C@H](NC(=O)CC2CC2)[C@@H](CO)O1)NCC(F)(F)F | . | -3.5 | . | -0.1 | .
CCCn1c(O)c(C=Nc2ccccc2)sc1=S | -0.1 | 80.6* | 2.9 | 0.1 | 79.3
O=C(COc1cc(F)ccc1[N+](=O)[O-])N1N=C(c2cccs2)CC1c1ccco1 (stereo not drawn) | 5.1 | 19.4 | -2.9 | 0.2 | 22.5
O=C(NCc1ccccc1)c1noc2c1CCCCC2 | . | 34.4 | -0.1 | . | 101.2*
COc1ccc(-c2c(-c3ccsc3)oc(=O)c3cc(OC)c(OC)cc23)cc1 | 5.5 | 2.3 | -3.0 | 0.1 | 22.9
Cc1ccc2[nH]c(=O)c(-c3nc4cc(C)ccn4c3NCc3ccco3)cc2c1 | . | 68.6* | . | . | 2.4
Cn1cc(Br)c(C(=O)NNC(=O)c2ccc(Cl)cc2)n1 | 51.3* | 30.4 | -7.6 | 0.1 | 18.6
Cc1cc(O)c(NC(=O)c2cccc([N+](=O)[O-])c2)cc1C | 30.4* | 39.3 | -14.8 | 0.0 | 6.5
COC(=O)c1c(-c2ccc(SC)cc2)sc2ccccc12 | 21.6 | 69.6* | -6.1 | 0.2 | 55.2
C[C@H]1CCCCO[C@H](CN(C)C(=O)Nc2ccc(F)cc2)[C@@H](C)CN([C@@H](C)CO)C(=O)c2cc(NS(=O)(=O)c3ccccc3)ccc2O1 | . | 0.1 | . | 0.7 | .
CO[C@@H]1CN(C)C(=O)c2cc(NS(=O)(=O)Cc3ccccc3)ccc2OC[C@@H](C)N(Cc2cccnc2)C[C@H]1C | . | -28.1 | . | 0.0 | .
COc1ccc(NC(=O)Nc2ccc3c(c2)C(=O)N([C@H](C)CO)C[C@H](C)[C@H](CN(C)C(=O)Nc2c(C)noc2C)OCCCC[C@H](C)O3)cc1 | . | -2.3 | . | 0.0 | .
C=CCn1c(C)nc2c(sc3nc4c(cc32)COC(C)(C)C4)c1=O | 45.9* | . | 9.2 | -0.1 | 66.2
Cc1cccc(Nc2nc(-c3ccc(O)c(O)c3)cs2)n1 | 7.9 | 93.2* | 63.9* | -0.1 | .
CC(C)N1CC2(CC(c3ccccc3F)=NO2)CN1C(=O)c1ccco1 (stereo not drawn) | 0.0 | 57.2* | 1.2 | 0.4 | .
Cc1ccccc1-c1nnc(SCc2ccccc2)o1 | . | 63.1* | -15.0 | . | .
Cc1sc2nc(-c3cccnc3)nc(Cl)c2c1-c1ccccc1 | 3.7 | 57.6* | -13.0 | 0.1 | 28.1
O=C(NCc1nnc(SCC(=O)N2CCCc3ccccc32)o1)c1c(F)cccc1Cl | 50.5* | 0.1 | -7.1 | -0.1 | -2.0
CCOC(=O)N/N=C\C=C\c1ccc2c(c1)OCO2 | 49.7* | . | -12.4 | 0.0 | 72.9
O=C(N/N=C/C(Cl)=C\c1ccccc1)c1cccs1 | 39.5* | . | -4.3 | 0.1 | .
C[C@H]1CN([C@@H](C)CO)C(=O)Cc2cc(NS(C)(=O)=O)ccc2O[C@H]1CN(C)C | . | 0.3 | . | -0.8 | .
COc1cccc(/C=N/Nc2ccccc2C(=O)O)c1O | 34.9* | 4.0 | -1.2 | 0.2 | 26.4
COc1ccc(-c2cn3cc(Cl)ccc3n2)cc1OC | 14.6 | 69.1* | -0.4 | . | 37.7
CC(C)(C)c1ccc(N2C(=O)Cc3c2nc(N)c(C#N)c3N)cc1 | . | 51.1* | -16.7 | . | .
Cc1cc(C(=O)CSc2n[nH]c(N)n2)c(C)n1-c1ccc(F)cc1 | 28.3 | 31.3 | -5.7 | . | 49.6
C[C@@H]1CN([C@@H](C)CO)C(=O)Cc2cc(NC(=O)Cn3cnnn3)ccc2O[C@H]1CN(C)C(=O)Nc1cccc2ccccc12 | . | . | . | 0.3 | .
CO[C@H]1CN(C)C(=O)c2ccc(NC(=O)c3ccc4c(c3)OCO4)cc2OC[C@@H](C)N(CC2CC2)C[C@@H]1C | . | -0.5 | . | 0.1 | .
